Results published in ChEMBL document CHEMBL1134791, “2- and 3-substituted 1,4-naphthoquinone derivatives as subversive substrates of trypanothione reductase and lipoamide dehydrogenase from Trypanosoma cruzi: synthesis and correlation between redox cycling activities and in vitro cytotoxicity” (J Med Chem, 2001).

Tests used:
[1] = substrate: CC1=CC(=O)c2c(O)cccc2C1=O; test: (§1) The Michaelis-Menten constant for […] by pig heart LipDH (lipoamide dehydrogenase)
In short: (§2)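 Recombinant T. cruzi LipDH (E. coli, purified) or pig heart LipDH, 0.1–2.5 µg/mL. Buffer was 50 mM potassium phosphate, 1 mM EDTA, pH 7.0, with 100 µM NADH and naphthoquinone at 10 µM–1.2 mM; all assays carried equal DMSO. Run at 31 °C, started with enzyme, NADH decrease followed at 340 nm. Km and Vmax from Lineweaver–Burk plots. At least duplicate.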

[2] = substrate: CC1=CC(=O)c2ccccc2C1=O; test: as §1; in short: as §2
[3] = substrate: CC1=C(CCC(=O)NCCCN2CCN(C)CC2)C(=O)c2ccccc2C1=O; test: as §1; in short: as §2
[4] = substrate: CC1=C(CCC(=O)O)C(=O)c2c(O)cccc2C1=O; test: The Michaelis-Menten constant for NADH oxidation by pig heart LipDH (lipoamide dehydrogenase)
[5] = substrate: CC1=C(CCCNC(=O)OC(C)(C)C)C(=O)c2ccccc2C1=O; test: as above
[6] = substrate: CC1=C(CCCNC(=O)OC(C)(C)C)C(=O)c2c(O)cccc2C1=O; test: as above
[7] = substrate: CC1=C(CCC(=O)O)C(=O)c2ccccc2C1=O; test: as above
[8] = substrate: CC1=C(CCC(=O)NCCCN2CCN(C)CC2)C(=O)c2c(O)cccc2C1=O; test: as above
[9] = substrate: CC1=CC(=O)c2c(O)cccc2C1=O; test: (§3) Vmax is the maximum velocity of the pig heart LipDH (lipoamide dehydrogenase) catalyzed NADH oxidation; in short: as §2
[10] = substrate: CC1=C(CCC(=O)O)C(=O)c2c(O)cccc2C1=O; test: as §3; in short: as §2
[11] = substrate: CC1=C(CCCNC(=O)OC(C)(C)C)C(=O)c2ccccc2C1=O; test: as §3; in short: as §2
[12] = substrate: CC1=C(CCCNC(=O)OC(C)(C)C)C(=O)c2c(O)cccc2C1=O; test: as §3; in short: as §2
[13] = substrate: CC1=CC(=O)c2ccccc2C1=O; test: as §3; in short: as §2
[14] = substrate: CC1=C(CCC(=O)O)C(=O)c2ccccc2C1=O; test: as §3; in short: as §2
[15] = substrate: CC1=C(CCC(=O)NCCCN2CCN(C)CC2)C(=O)c2c(O)cccc2C1=O; test: as §3; in short: as §2
[16] = substrate: CC1=C(CCC(=O)NCCCN2CCN(C)CC2)C(=O)c2ccccc2C1=O; test: as §3; in short: as §2

B1: Dihydrolipoyl dehydrogenase, mitochondrial (Sus scrofa), P09623 (protein)
chain: MQSWSRVYCTLAKRGHFNRIAHGLQGVSAVPLRTYADQPIDADVTVIGSGPGGYVAAIKAAQLGFKTVCIEKNETLGGTCLNVGCIPSKALLNNSHYYHMAHGKDFASRGIEMSEVRLNLEKMMEQKSNAVKALTGGIAHLFKQNKVVRVNGYGKITGKNQVTATKADGSTEVINTKNILIATGSEVTPFPGITIDEDTVVSSTGALSLKKVPEKMVVIGAGVIGVELGSVWQRLGADVTAVELLGHVGGIGIDMEVSKNFQRILQKQGFKFKLNTKVIGATKKSDGNIDVSIEAASGGKAEVITCDVLLVCIGRRPFTQNLGLEELGIELDPRGRIPVNTRFQTKIPNIYAIGDVVAGPMLAHKAEDEGIICVEGMAGGAVHIDYNCVPSVIYTHPEVAWVGKSEEQLKEEGIEYKVGKFPFAANSRAKTNADTDGMVKILGQKSTDRVLGAHIIGPGAGEMINEAALALEYGASCEDIARVCHAHPTLSEAFREANLAASFGKAINF
With B1 the Km [1] was 74 µM, the Km [2] was 72 µM and the Km [3] was 110 µM. The Km [4] was 75 µM, the Km [5] was 25 µM and the Km [6] was 40 µM. The Km [7] was 40 µM, the Km [8] was 15 µM and the Vmax [9] was 25.3 µM/min/mg. For the same protein, the Vmax [10] was 2.2 µM/min/mg, the Vmax [11] was 1.03 µM/min/mg and the Vmax [12] was 1.66 µM/min/mg. It also gave a Vmax [13] of 11.5 µM/min/mg, a Vmax [14] of 1.52 µM/min/mg and a Vmax [15] of 1.09 µM/min/mg. The Vmax [16] was 3.46 µM/min/mg.
